Test [1] has as its system HL-60. Nature of the test: Cytotoxicity against human HL60 cells after 48 hrs by MTT assay. In kind it is functional, cell-based. Conditions: HL-60, 48 h. Summed up: (§1)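 Cells grown in RPMI-1640 or DMEM with 10% FBS at 37 °C, 5% CO2, seeded at 1 × 10^5 cells/mL. Adherent lines were left 12 h to attach; suspension cells were added just before dosing. Various concentrations were tested in triplicate for 48 h, with cisplatin and paclitaxel controls. MTT (100 µg) was then added for 4 h, cells lysed in 20% SDS-50% DMF, and OD read at 595 nm. IC50 was calculated by the Reed-Muench method.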
A general note: Formazan colour is commonly taken as a measure of viable cells.

The subject of test [2] is SK-BR-3. Nature of the test: Cytotoxicity against human SK-BR-3 cells after 48 hrs by MTT assay. The format is functional, cell-based. Conditions: SK-BR-3, 48 h. The method, boiled down: as §1
Test [3] has as its system A549. Nature of the test: Cytotoxicity against human A549 cells after 48 hrs by MTT assay. Conditions: A549, 48 h. The format is functional, cell-based. The method, boiled down:
as §1

Test [4] deals with PANC-1. The experiment in a line: Growth inhibition of human PANC1 cells after 48 hrs by MTT assay. Conditions: PANC-1, 48 h.
Test [5] has as its system SMMC-7721. The experiment in a line: Cytotoxicity against human SMMC7721 cells after 48 hrs by MTT assay. In kind it is functional, cell-based. Conditions: SMMC-7721, 48 h. The method, boiled down: as §1

The values that follow come from ChEMBL document CHEMBL1165999, “Cytotoxic ent-kaurane diterpenoids from Isodon rubescens var. lushiensis” (J Nat Prod, 2010).

For the molecule `C=C1C(=O)[C@@]23[C@@H]4C[C@@H]5C(C)(C)CCC[C@@]5([C@@H](OC)O4)[C@@H]2[C@@H](O)C[C@@H]1[C@H]3O`, the IC50 in test [1] was determined as 0.95 µM; in test [2], 3.3 µM; in test [3], 5.6 µM; in test [4], 9.8 µM; in test [5], 4.4 µM.
With `C=C1C(=O)[C@@]23[C@@H]4C[C@@H]5C(C)(C)CCC[C@@]5([C@@H](OCC)O4)[C@@H]2[C@@H](O)C[C@@H]1[C@H]3O`, the IC50 was found to be 0.64 µM in test [1]; 2.4 µM in test [2]; 4.2 µM in test [3]; 5.2 µM in test [4]; 3.5 µM in test [5].
Turning to `C=C1C(=O)[C@@]23[C@@H]4C[C@@H]5C(C)(C)CCC[C@@]5([C@@H](O)O4)[C@@H]2[C@@H](O)C[C@@H]1[C@H]3O`, the IC50 in test [1] amounted to 1.2 µM; in test [2] it was 4.4 µM; in test [3], 5.9 µM; in test [4] it was 8.6 µM; in test [5] it was 6.2 µM.
`C=C1[C@@H](O)[C@]23[C@H](O)[C@H]1CC[C@H]2[C@@]12CO[C@@]3(O)[C@@H](O)[C@@H]1C(C)(C)CC[C@@H]2O` [ENMENOL]: the IC50 in test [1] was 6.7 µM; in test [2], over 10 µM; in test [3], over 10 µM; in test [4] it was over 10 µM; in test [5] it was over 10 µM.
As to `C=C1C(=O)[C@@]23[C@H](O)C[C@@H]4C(C)(C)CCC[C@@]4(COC(C)=O)[C@@H]2[C@@H](O)C[C@@H]1[C@H]3O` [FLEXICANLIN A], the IC50 in test [1] is 0.64 µM; in test [2], over 10 µM; in test [3] it was 9.8 µM; in test [4], 5.7 µM; in test [5] it was 9.9 µM.
In the same order, the values of `C=C1[C@@H]2CC[C@H]3[C@]45CC[C@@H]6OC4O[C@@H](C[C@@H]5C6(C)C)[C@]3(C2)[C@@H]1O` [ISOLUSHININ A] are over 10 µM, over 10 µM, over 10 µM, over 10 µM and over 10 µM.
In the same order, the values of `C=C1[C@@H]2CC[C@H]3[C@]45CCC[C@@](C)(COC(C)=O)[C@H]4[C@H](O)[C@](O)(OC5)[C@]3(C2)[C@@H]1O` [ISOLUSHININ B] are over 10 µM, over 10 µM, over 10 µM, over 10 µM and over 10 µM.
Take `C=C1C(=O)[C@@]23[C@@H]4C[C@@H]5C(C)(C)CCC[C@@]5([C@@H](OC)O4)[C@@H]2[C@@H](OC(C)=O)C[C@@H]1[C@H]3O` [ISOLUSHININ D]: the half-inhibitory concentration (IC50) in test [1] worked out at 1.1 µM; in test [2], 6.4 µM; in test [3], 6.4 µM; in test [4], 7 µM; in test [5] it was 4.7 µM.
As to `C=C1C(=O)[C@@]23[C@@H]4C[C@@H]5C(C)(C)[C@H](O)CC[C@@]5([C@@H](OC)O4)[C@@H]2[C@@H](O)C[C@@H]1[C@H]3O` [ISOLUSHININ F], the IC50 in test [1], in test [2], in test [3], in test [4] and in test [5] was over 10 µM in each case.
In the case of `C=C1C(=O)[C@@]23[C@H](O)C[C@@H]4C(C)(C)CCC[C@@]4(COC(C)=O)[C@@H]2[C@@H](O)[C@H](O)[C@@H]1[C@H]3O` [ISOLUSHININ G], the IC50 in test [1], in test [2], in test [3], in test [4] and in test [5] was over 10 µM in each case.
On to `C=C1C(=O)[C@@]23[C@H](O)C[C@@H]4[C@@](C)(CO)CCC[C@@]4(COC(C)=O)[C@@H]2CC[C@@H]1[C@H]3O` [ISOLUSHININ H], for which the IC50 is 2.5 µM in test [1]; 6.1 µM in test [2]; over 10 µM in test [3]; 6.6 µM in test [4]; over 10 µM in test [5].
For the molecule `C=C1C(=O)[C@@]23[C@H](O)C[C@@H]4C(C)(C)CCC[C@@]4(CO)[C@@H]2[C@@H](O)C[C@@H]1[C@H]3O` [KAMEBAKAURININ], the IC50 in test [1] is 1.8 µM; in test [2], over 10 µM; in test [3] it was over 10 µM; in test [4], over 10 µM; in test [5] it was over 10 µM.
For the molecule `C=C1C(=O)[C@]23C[C@H]1C[C@@H](O)[C@H]2[C@@]1(CCC[C@@]2(C)COC(=O)[C@H]21)COC3=O` [LUDONGNIN A], the IC50 in test [1] is 3.1 µM; in test [2], over 10 µM; in test [3], over 10 µM; in test [4] it was over 10 µM; in test [5], over 10 µM.
Consider `CO[C@@H]1OC[C@]2(C)CCC[C@]3(COC(=O)[C@@]45C[C@@H](CC[C@H]43)[C@H](C)C5=O)[C@H]12` [LUDONGNIN G], for which the IC50 in test [1], in test [2], in test [3], in test [4] and in test [5] was over 10 µM each time.
Consider `C=C1C(=O)[C@]23[C@H](O)[C@H]1CC[C@H]2[C@@]12CO[C@]3(O)[C@@H](O)[C@@H]1C(C)(C)CC[C@@H]2O` [ORIDONIN], for which the IC50 in test [1] was 3.9 µM; in test [2] it was over 10 µM; in test [3] it was over 10 µM; in test [4], over 10 µM; in test [5], over 10 µM.
As for `CC(=O)O[C@H]1C(=O)[C@@]2(C)[C@H]([C@H](OC(=O)c3ccccc3)[C@]3(O)C[C@H](OC(=O)[C@H](O)[C@@H](NC(=O)c4ccccc4)c4ccccc4)C(C)=C1C3(C)C)[C@]1(OC(C)=O)CO[C@@H]1C[C@@H]2O` [PACLITAXEL], the IC50 in test [1] is under 0.008 µM; in test [2], 0.11 µM; in test [3], 1.4 µM; in test [4] it was under 0.008 µM; in test [5] it was under 0.008 µM.
On to `C=C1C(=O)[C@@]23[C@H](O)C[C@@H]4C(C)(C)CCC[C@@]4(C)[C@@H]2[C@@H](O)C[C@@H]1[C@H]3O` [PHYLLOSTACHYSIN F], for which the IC50 was found to be 0.85 µM in test [1]; 3.3 µM in test [2]; 3.3 µM in test [3]; 4.5 µM in test [4]; 5.5 µM in test [5].
Consider `C=C1C(=O)[C@@]23CC[C@@H]4C(C)(C)CC[C@H](O)[C@@]4(C)[C@@H]2[C@@H](O)C[C@@H]1[C@H]3O` [PHYLLOSTACHYSIN H], for which the concentration for half-maximal inhibition (IC50) in test [1] was 6.4 µM; in test [2], over 10 µM; in test [3] it was over 10 µM; in test [4] it was over 10 µM; in test [5], over 10 µM.
On to `C=C1[C@@H]2C[C@@H](O)[C@@H]3[C@](C2)(C(=O)O[C@H]2CC[C@@]4(C)CO[C@H]5OC[C@]23[C@H]54)[C@@H]1O` [SCULPONEATIN B], for which the IC50 in test [1], in test [2], in test [3], in test [4] and in test [5] was over 10 µM in each case.

The IC50 is the concentration needed to halve the response being measured.
